Here are results for 8 compounds from ChEMBL document CHEMBL1781968, “δ-Carbolines and their ring-opened analogs: synthesis and evaluation against fungal and bacterial opportunistic pathogens” (Eur J Med Chem, 2011).

One may read the IC50 as the concentration needed to halve the response being measured. The term MBC denotes the lowest tested concentration that kills the bacteria rather than only halting them. The term MIC denotes the lowest concentration that inhibits growth of the organism. What is called MFC is the smallest concentration meeting the test's criterion for killing the fungus.

Each structure is given as a SMILES string. Calls of active or inactive are those of the source. A value given as a limit tells only on which side of the number the result lay.

Series [1] deals with Staphylococcus aureus. The series can be described thus: Antibacterial activity against methicillin-resistant Staphylococcus aureus ATCC 33591 by NCCLS method. Type of series: functional, organism-based. A digest of the protocol: (§1)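 Broth microdilution (modified NCCLS). Samples in DMSO serially diluted in 0.9% saline, tested in duplicate, highest final concentration 20 μg/mL. Inoculum matched to 0.5 McFarland standard by absorbance at 630 nm, then diluted in cation-adjusted Mueller–Hinton broth. Growth, solvent and medium controls on each plate. Absorbance at 530 nm read before and after incubation. IC50 taken from percent growth versus concentration plot; MIC is lowest concentration with no detectable growth; MBC is lowest concentration killing the organism.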

For series [2], the system named is Escherichia coli. The series can be described thus: Antibacterial activity against Escherichia coli at 20 ug/ml by NCCLS method. Type of series: functional, organism-based. The method, boiled down: (§2)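 Modified NCCLS broth microdilution. DMSO-dissolved samples serially diluted in 0.9% saline, tested in duplicate, final concentrations starting at 20 μg/mL. Inoculum set to 0.5 McFarland (absorbance 630 nm) and diluted in cation-adjusted Mueller–Hinton broth. Growth, solvent and medium controls on each plate. Read at 530 nm before and after incubation. IC50 from percent growth versus concentration. MIC is lowest concentration with no detectable growth.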

The test system of series [3] is Mycobacterium intracellulare. The series can be described thus: Antibacterial activity against Mycobacterium intracellular ATCC 23068 by alamar blue method. Type of series: functional, organism-based. A digest of the protocol: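 Modified Alamar blue method (Franzblau). Samples in DMSO serially diluted in 0.9% saline, in duplicate, final concentrations starting at 20 μg/mL. Inoculum adjusted to 0.5 McFarland, then diluted in Middlebrook 7H9 with OADC enrichment plus 5% Alamar blue. Fluorescence read (ex 544/em 590 nm) before and after incubation. IC50 from percent growth versus concentration. MIC is no detectable growth.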

Series [4] relates to Staphylococcus aureus. The series can be described thus: Antibacterial activity against Staphylococcus aureus ATCC 29213 by NCCLS method. It is filed as functional, organism-based. A digest of the protocol:
as §1

Series [5] has as its system Aspergillus fumigatus. The series can be described thus: Antifungal activity against Aspergillus fumigatus ATCC 204305 at 20 ug/ml by NCCLS method. It is filed as functional, organism-based. A digest of the protocol:
(§3)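 Modified NCCLS microdilution for fungi. Samples in DMSO serially diluted with 0.9% saline, in duplicate, final concentrations from 20 μg/mL down. Inocula matched to 0.5 McFarland (630 nm) and diluted in Sabouraud dextrose broth. Growth, solvent and medium controls included. OD 530 nm read before and after incubation. IC50 from percent growth curve. MIC is no detectable growth. MFC is lowest concentration killing the organism.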

A short description of series [6]: Cytotoxicity against african green monkey Vero cell after 48 hrs by neutral red uptake assay. The conditions noted are these: chlorocebus sabaeus, Vero cells; read-out: TC50. It is filed as cell-based. A digest of the protocol:
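VERO kidney fibroblasts seeded at 25,000 cells/well and incubated 24 h. Compounds added, highest concentration 10 μg/mL, then 48 h further incubation. Viable cells measured by neutral red assay. IC50 taken from growth-inhibition dose curves. Doxorubicin as positive control, DMSO as vehicle control.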

The test system of series [7] is Escherichia coli. The series can be described thus: Antibacterial activity against Escherichia coli by NCCLS method. Type of series: functional, organism-based. The method, boiled down:
as §2

For another series, the system named is Candida albicans. The series can be described thus: Antifungal activity against Candida albicans ATCC 90028 by NCCLS method. It is filed as functional, organism-based. The method, boiled down: as §3
The next series concerns Cryptococcus neoformans. The series can be described thus: Antifungal activity against Cryptococcus neoformans ATCC 90113 by NCCLS method. Type of series: functional, organism-based. A digest of the protocol:
as §3

Series [8] relates to Aspergillus fumigatus. The series can be described thus: Antifungal activity against Aspergillus fumigatus ATCC 204305 by NCCLS method. Type of series: functional, organism-based. A digest of the protocol:
as §3

In the series with Staphylococcus aureus [1], `COc1cccc(N(CCCCCC2CCCCC2)c2ccc[n+](C)c2)c1.[I-]` registered an IC50 of 4.8 µg/mL, an MBC of 20 µg/mL and an MIC of 10 µg/mL. Also, in the series with Escherichia coli [2], the result was inactive. In [3], this compound returned a 50% inhibitory concentration (IC50) of 3.3 µg/mL, an MBC of 10 µg/mL and an MIC of 5 µg/mL. In the series with Staphylococcus aureus [4], this compound registered an IC50 of 0.8 µg/mL, an MBC of 20 µg/mL and an MIC of 1.3 µg/mL.
In the series with Staphylococcus aureus [1], `C[n+]1cccc(N(CCCCCC2CCCCC2)c2cccc(C#N)c2)c1.[I-]` came in with an IC50 of 3.9 µg/mL, an MBC of 10 µg/mL and an MIC of 10 µg/mL. In addition, the result in the series on Escherichia coli [2] was inactive. In series [3], the IC50 was 2 µg/mL, the MBC is 10 µg/mL and the MIC was 2.5 µg/mL. In the series on Staphylococcus aureus [4], the IC50 is 0.8 µg/mL, the MBC is 20 µg/mL and inhibition of growth (MIC) required 1.3 µg/mL.
For `COc1ccc(N(CCCCCC2CCCCC2)c2ccc[n+](C)c2)cc1.[I-]`, in the series on Aspergillus fumigatus [5], the result was inactive. For the same compound, the IC50 with Staphylococcus aureus [1] turned out to be 1.9 µg/mL; in series [3], 1 µg/mL; in the series on Staphylococcus aureus [4] it was 0.3 µg/mL; in the series on Escherichia coli [7] it was 5.4 µg/mL. Besides, the MBC against Staphylococcus aureus [1] is 10 µg/mL; in series [3], 5 µg/mL; against Staphylococcus aureus [4], 10 µg/mL; in the series on Escherichia coli [7], greater than 20 µg/mL. The MIC against Staphylococcus aureus [1] is 5 µg/mL; in [3] it was 1.3 µg/mL; with Staphylococcus aureus [4], 0.6 µg/mL; with Escherichia coli [7], greater than 20 µg/mL. Further, the CC50 at 48 h in series [6] was greater than 10 µg/mL.
Turning to `C[n+]1cccc(N(CCCCCC2CCCCC2)c2ccc(F)cc2)c1.[I-]`, the outcome in the series with Aspergillus fumigatus [5] was inactive. For the same compound, in the series with Candida albicans, the MFC was greater than 20 µg/mL. For the same compound, the IC50 stood at 3 µg/mL in the series with Staphylococcus aureus [1], 3.2 µg/mL in [3], 0.7 µg/mL in the series with Staphylococcus aureus [4] and 18 µg/mL in the series with Escherichia coli [7]. Moreover, the MBC was 20 µg/mL against Staphylococcus aureus [1], 10 µg/mL in series [3], 10 µg/mL in the series on Staphylococcus aureus [4] and greater than 20 µg/mL in the series on Escherichia coli [7]. Besides, the MIC against Staphylococcus aureus [1] was 5 µg/mL; in series [3] it was 5 µg/mL; in the series on Staphylococcus aureus [4] it was 1.3 µg/mL; in the series on Escherichia coli [7], greater than 20 µg/mL. Also, in series [6], the CC50 at 48 h is greater than 10 µg/mL.
For the compound `C[n+]1cccc2c1c1cc(C#N)ccc1n2CCCCCC1CCCCC1.[I-]`, the IC50 with Cryptococcus neoformans was 2.8 µg/mL; in the series on Candida albicans it was 19 µg/mL; in the series on Staphylococcus aureus [1], 5.8 µg/mL; in series [3], 2.1 µg/mL; with Staphylococcus aureus [4], 2.6 µg/mL. Further, the MFC was 5 µg/mL in the series with Cryptococcus neoformans and greater than 20 µg/mL against Candida albicans. For the same compound, the MIC in the series with Cryptococcus neoformans was found to be 5 µg/mL; in the series on Candida albicans it was 20 µg/mL; in the series on Staphylococcus aureus [1] it was 10 µg/mL; in series [3] it was 2.5 µg/mL; against Staphylococcus aureus [4] it was 5 µg/mL. The outcome with Aspergillus fumigatus [5] and in the series on Escherichia coli [2] was inactive. Moreover, the MBC turned out to be 20 µg/mL against Staphylococcus aureus [1], 5 µg/mL in [3] and 20 µg/mL in the series on Staphylococcus aureus [4]. The CC50 at 48 h in series [6] was greater than 10 µg/mL.
As to `Cc1ccc2c(c1)c1c(ccc[n+]1C)n2CCCCCC1CCCCC1.[I-]`, the IC50 in the series with Cryptococcus neoformans worked out at 1.3 µg/mL; in the series on Candida albicans, 2.9 µg/mL; in the series on Aspergillus fumigatus [8], 17 µg/mL; in the series with Staphylococcus aureus [1] it was 1.6 µg/mL; in [3], 1.5 µg/mL; in the series on Staphylococcus aureus [4] it was 0.4 µg/mL. In the series with Escherichia coli [7], this compound yielded an IC50 of 5.6 µg/mL. Besides, the MFC is 2.5 µg/mL against Cryptococcus neoformans, 20 µg/mL against Candida albicans and greater than 20 µg/mL in the series with Aspergillus fumigatus [8]. The MIC against Cryptococcus neoformans was 2.5 µg/mL; with Candida albicans, 5 µg/mL; against Aspergillus fumigatus [8], 20 µg/mL; with Staphylococcus aureus [1], 5 µg/mL; in series [3] it was 2.5 µg/mL; with Staphylococcus aureus [4], 0.6 µg/mL. In the series with Escherichia coli [7], this compound displayed an MIC greater than 20 µg/mL. In addition, the MBC against Staphylococcus aureus [1] is 10 µg/mL; in series [3], 5 µg/mL; with Staphylococcus aureus [4], 10 µg/mL; with Escherichia coli [7], greater than 20 µg/mL. Moreover, the CC50 at 48 h in series [6] was greater than 10 µg/mL.
For `C[n+]1cccc(N(CCCCCC2CCCCC2)c2ccc(C#N)cc2)c1.[I-]`, the result with Aspergillus fumigatus [5] and in the series with Escherichia coli [2] was inactive. In addition, the values for the IC50 (in the series on Staphylococcus aureus [1]; in series [3]; in the series with Staphylococcus aureus [4]) were 6.2 µg/mL, 2.8 µg/mL and 2.5 µg/mL, respectively. The MBC was 20 µg/mL against Staphylococcus aureus [1], 5 µg/mL in [3] and 20 µg/mL against Staphylococcus aureus [4]. Moreover, the MIC against Staphylococcus aureus [1] was found to be 10 µg/mL; in [3] it was 5 µg/mL; with Staphylococcus aureus [4], 5 µg/mL. For the same compound, the CC50 at 48 h in series [6] was greater than 10 µg/mL.
Turning to `C[n+]1cccc(N(CCCCCC2CCCCC2)c2ccccc2C#N)c1.[I-]`, in the series on Staphylococcus aureus [1], the IC50 turned out to be 6.4 µg/mL, the MBC came to 20 µg/mL and the lowest concentration to inhibit growth (MIC) was 20 µg/mL. In addition, the result with Escherichia coli [2] was inactive. In [3], this compound displayed an IC50 of 3.5 µg/mL, an MBC of 20 µg/mL and an MIC of 5 µg/mL. In the series on Staphylococcus aureus [4], this compound registered an IC50 of 1.3 µg/mL, an MBC of 10 µg/mL and an MIC of 2.5 µg/mL.
